Results from ChEMBL document CHEMBL1123779, “Modifications of primaquine as antimalarials. 4. 5-Alkoxy derivatives of primaquine” (J Med Chem, 1987).

What follows are compounds tested on Plasmodium berghei (assay: Suppressive blood schizonticidal antimalarial activity evaluated in the trophozoite-induced Plasmodium berghei infection in mice (Mus musculus) at a dose 640 mg/kg given as number of toxic deaths). Details: in vivo.
Format: toxicity, organism-based
Set-up: dose 640 mg/kg
Outline: (§1)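 Rane Laboratory mouse test with blood-induced P. berghei infection, five mice per group. Toxic deaths are deaths occurring before the 6th day postinfection.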
In the case of `COCCCCCCOc1c(OC)cc(NC(C)CCCN)c2nccc(C)c12` (stereo not drawn), the Toxic deaths is reported as 5. In the case of `CCCCOc1c(OC)cc(NC(C)CCCN)c2nccc(C)c12` (stereo not drawn), the Toxic deaths is reported as 5. Compound `COc1cc(NC(C)CCCN)c2nccc(C)c2c1OCCCCOc1ccccc1` (stereo not drawn) has a Toxic deaths of 5. `CCCOc1c(OC)cc(NC(C)CCCN)c2nccc(C)c12` (stereo not drawn) showed a Toxic deaths of 5.

Each compound was assayed on Plasmodium cynomolgi (assay: Cures in Plasmodium cynomolgi infected Rhesus monkeys (Macaca mulatta) on 1 mg/kg/day after 7 days; cured 2 of 2). Details: not given.
Format: functional
Work on `COCCCCCCOc1c(OC)cc(NC(C)CCCN)c2nccc(C)c12` (stereo not drawn) yielded a Cures/no. of animals of 2.

These compounds were tested on Mus musculus (assay: Suppressive blood schizonticidal antimalarial activity evaluated in the trophozoite-induced Plasmodium berghei infection in mice (Mus musculus) at a dose 160 mg/kg given as no. of toxic deaths). Details: not given.
Format: functional
Outline: as §1
Compound `COCCCCCCOc1c(OC)cc(NC(C)CCCN)c2nccc(C)c12` (stereo not drawn) has a Toxic deaths of 5. Compound `CCCCOc1c(OC)cc(NC(C)CCCN)c2nccc(C)c12` (stereo not drawn) has a Toxic deaths of 5. Compound `COc1cc(NC(C)CCCN)c2nccc(C)c2c1OCCCCOc1ccccc1` (stereo not drawn) has a Toxic deaths of 5. In the case of `CCCOc1c(OC)cc(NC(C)CCCN)c2nccc(C)c12` (stereo not drawn), the Toxic deaths is reported as 5.

What follows are compounds tested on Plasmodium cynomolgi (assay: Cures in Plasmodium cynomolgi infected Rhesus monkeys (Macaca mulatta) on 0.316 mg/kg/day after 7 days; cured 0 of 1). Details: not given.
Format: functional
Work on `COc1cc(NC(C)CCCN)c2ncccc2c1OCC(F)(F)F` (stereo not drawn) yielded a Cures/no. of animals of 0. `COCCCCCCOc1c(OC)cc(NC(C)CCCN)c2nccc(C)c12` (stereo not drawn) was tested, and the Cures/no. of animals was 0.

What follows are compounds tested on Plasmodium cynomolgi (assay: Cures in Plasmodium cynomolgi infected Rhesus monkeys (Macaca mulatta) on 0.316 mg/kg/day after 7 days; cures 2 of 2). Details: not given.
Format: functional
Compound `CCCCOc1c(OC)cc(NC(C)CCCN)c2nccc(C)c12` (stereo not drawn) has a Cures/no. of animals of 2. `CCCOc1c(OC)cc(NC(C)CCCN)c2nccc(C)c12` (stereo not drawn) was tested, and the Cures/no. of animals was 2.

These compounds were tested on Mus musculus (assay: Suppressive blood schizonticidal antimalarial activity evaluated in the trophozoite-induced Plasmodium berghei infection in mice (Mus musculus) at a dose 320 mg/kg given as no. of toxic deaths). Details: not given.
Format: functional
Outline: as §1
`CCCCOc1c(OC)cc(NC(C)CCCN)c2nccc(C)c12` (stereo not drawn) showed a Toxic deaths of 5. `COc1cc(NC(C)CCCN)c2nccc(C)c2c1OCCCCOc1ccccc1` (stereo not drawn) gave a Toxic deaths of 5.

The compounds below were run on Mus musculus (assay: Suppressive blood schizonticidal antimalarial activity evaluated in the trophozoite-induced Plasmodium berghei infection in mice (Mus musculus) at a dose 2.5 mg/kg). Details: not given.
Format: functional
Outline: (§2)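 Run at the Rane Laboratory in mice infected with blood-induced P. berghei, five animals per group. Activity is the increase in mean survival time over untreated infected controls. A compound counts as active when treated-group MST is more than twice the control MST. Cures are mice surviving at 60 days postinfection.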
In the case of `COCCCCCCOc1c(OC)cc(NC(C)CCCN)c2nccc(C)c12` (stereo not drawn), the “Delta MST” value is reported as 6.9. In the case of `COc1cc(NC(C)CCCN)c2nccc(C)c2c1OCCCCOc1ccccc1` (stereo not drawn), the “Delta MST” value is reported as 8. For `CCCOc1c(OC)cc(NC(C)CCCN)c2nccc(C)c12` (stereo not drawn), the “Delta MST” value was 6.

The compounds below were run on Plasmodium cynomolgi (assay: Cures in Plasmodium cynomolgi infected Rhesus monkeys (Macaca mulatta) on 0.1 mg/kg/day after 7 days (x7); cured 0 of 2). Details: not given.
Format: functional
In the case of `COCCCCCCOc1c(OC)cc(NC(C)CCCN)c2nccc(C)c12` (stereo not drawn), the Cures/no. of animals is reported as 0. In the case of `CCCCOc1c(OC)cc(NC(C)CCCN)c2nccc(C)c12` (stereo not drawn), the Cures/no. of animals is reported as 0. In the case of `COc1cc(NC(C)CCCN)c2nccc(C)c2c1OCCCCOc1ccccc1` (stereo not drawn), the Cures/no. of animals is reported as 0. With `CCCOc1c(OC)cc(NC(C)CCCN)c2nccc(C)c12` (stereo not drawn) the Cures/no. of animals was 0.

What follows are compounds tested on Mus musculus (assay: Suppressive blood schizonticidal antimalarial activity evaluated in the trophozoite-induced Plasmodium berghei infection in mice (Mus musculus) at a dose 20 mg/kg given as no. of cures). Details: not given.
Format: functional
Outline: (§3)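 Run at the Rane Laboratory with blood-induced P. berghei infections in mice, five animals per group. A cure is a mouse surviving to 60 days postinfection. Deaths before day 6 are recorded separately as toxic deaths. Activity is scored from the increase in mean survival time over untreated controls, and counts as active when treated MST is more than twice control MST.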
`COCCCCCCOc1c(OC)cc(NC(C)CCCN)c2nccc(C)c12` (stereo not drawn) gave a Cures of 2. Work on `CCCCOc1c(OC)cc(NC(C)CCCN)c2nccc(C)c12` (stereo not drawn) yielded a Cures of 5. `COc1cc(NC(C)CCCN)c2nccc(C)c2c1OCCCCOc1ccccc1` (stereo not drawn) showed a Cures of 5. Compound `CCCOc1c(OC)cc(NC(C)CCCN)c2nccc(C)c12` (stereo not drawn) has a Cures of 3.

The compounds below were run on Mus musculus (assay: Suppressive blood schizonticidal antimalarial activity evaluated in the trophozoite-induced Plasmodium berghei infection in mice (Mus musculus) at a dose 10 mg/kg). Details: not given.
Format: functional
Outline: as §2
`CCCCOc1c(OC)cc(NC(C)CCCN)c2nccc(C)c12` (stereo not drawn) was tested, and the “Delta MST” value was 11. For `COc1cc(NC(C)CCCN)c2nccc(C)c2c1OCCCCOc1ccccc1` (stereo not drawn), the “Delta MST” value was 10.2.

Each compound was assayed on Mus musculus (assay: Suppressive blood schizonticidal antimalarial activity evaluated in the trophozoite-induced Plasmodium berghei infection in mice (Mus musculus) at a dose 40 mg/kg given as number of toxic deaths). Details: in vivo.
Format: ADME, organism-based
Set-up: dose 40 mg/kg
Outline: as §1
`COCCCCCCOc1c(OC)cc(NC(C)CCCN)c2nccc(C)c12` (stereo not drawn) showed a Toxic deaths of 3. In the case of `CCCOc1c(OC)cc(NC(C)CCCN)c2nccc(C)c12` (stereo not drawn), the Toxic deaths is reported as 3.

The compounds below were run on Mus musculus (assay: Suppressive blood schizonticidal antimalarial activity evaluated in the trophozoite-induced Plasmodium berghei infection in mice (Mus musculus) at a dose 5 mg/kg given as no. of cures). Details: not given.
Format: functional
Outline: as §3
`COCCCCCCOc1c(OC)cc(NC(C)CCCN)c2nccc(C)c12` (stereo not drawn) was tested, and the Cures was 1. In the case of `COc1cc(NC(C)CCCN)c2nccc(C)c2c1OCCCCOc1ccccc1` (stereo not drawn), the Cures is reported as 1. Compound `CCCOc1c(OC)cc(NC(C)CCCN)c2nccc(C)c12` (stereo not drawn) has a Cures of 1.

The compounds below were run on Plasmodium cynomolgi (assay: Cures in Plasmodium cynomolgi infected Rhesus monkeys (Macaca mulatta) on 1 mg/kg/day after 7 days; cured 1 of 1). Details: not given.
Format: functional
Work on `COc1cc(NC(C)CCCN)c2ncccc2c1OCC(F)(F)F` (stereo not drawn) yielded a Cures/no. of animals of 1. With `CCCCOc1c(OC)cc(NC(C)CCCN)c2nccc(C)c12` (stereo not drawn) the Cures/no. of animals was 1. Compound `CCCOc1c(OC)cc(NC(C)CCCN)c2nccc(C)c12` (stereo not drawn) has a Cures/no. of animals of 1.

What follows are compounds tested on Plasmodium berghei (assay: Blood schizonticidal activity in trophozoite-induced Plasmodium berghei infected mice (Mus musculus) at 40 mg/kg; numbers cured). Details: not given.
Format: functional
Outline: as §3
`COCCCCCCOc1c(OC)cc(NC(C)CCCN)c2nccc(C)c12` (stereo not drawn) showed a Cures of 2. With `CCCCOc1c(OC)cc(NC(C)CCCN)c2nccc(C)c12` (stereo not drawn) the Cures was 3. `COc1cc(NC(C)CCCN)c2nccc(C)c2c1OCCCCOc1ccccc1` (stereo not drawn) gave a Cures of 5.

What follows are compounds tested on Mus musculus (assay: Suppressive blood schizonticidal antimalarial activity evaluated in the trophozoite-induced Plasmodium berghei infection in mice (Mus musculus) at a dose 80 mg/kg given as no. of toxic deaths). Details: not given.
Format: functional
Outline: as §1
`CCCCOc1c(OC)cc(NC(C)CCCN)c2nccc(C)c12` (stereo not drawn) showed a Toxic deaths of 4. Work on `COc1cc(NC(C)CCCN)c2nccc(C)c2c1OCCCCOc1ccccc1` (stereo not drawn) yielded a Toxic deaths of 5.

What follows are compounds tested on Mus musculus (assay: Suppressive blood schizonticidal antimalarial activity evaluated in the trophozoite-induced Plasmodium berghei infection in mice (Mus musculus) at a dose 10 mg/kg given as no. of cures). Details: not given.
Format: functional
Outline: as §3
`COCCCCCCOc1c(OC)cc(NC(C)CCCN)c2nccc(C)c12` (stereo not drawn) was tested, and the Cures was 3. For `CCCOc1c(OC)cc(NC(C)CCCN)c2nccc(C)c12` (stereo not drawn), the Cures was 1.
